This is an account of results in ChEMBL document CHEMBL3603839, “Synthesis and antiproliferative activity of new bioconjugates of Salinomycin with amino acid esters” (Bioorg Med Chem Lett, 2015).

Assay [1] in a line: Antiproliferative activity against doxorubicin-resistant human LoVo/DX cells after 72 hrs. The assay is classed as functional, cell-based. In a few lines:
(§1)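 IC50 values (mean ± SD) were measured against human colon adenocarcinoma LoVo cells, their doxorubicin-resistant LoVo/DX subline, MV4-11 cells, and normal murine embryonic fibroblasts (BALB/3T3).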

Assay [2] relates to LoVo. As to the kind of experiment: Resistant index, ratio of IC50 for human LoVo/DX cells to IC50 for LoVo cells. The assay is classed as functional. In a few lines:
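Resistance index was calculated from IC50 values obtained in the doxorubicin-resistant LoVo/DX subline and the parental LoVo line. RI 0–2 is classed as sensitive, 2–10 as moderately sensitive, and above 10 as strongly resistant.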

Assay [3] concerns LoVo. The experiment in a line: Antiproliferative activity against human LoVo cells after 72 hrs. It counts as functional, cell-based. In a few lines:
as §1

In assay [4] the test system is MV4-11. The experiment in a line: Selectivity index, ratio of IC50 for mouse BALB/3T3 cells to IC50 for human MV4-11 cells. It counts as functional. In a few lines: (§2)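 Selectivity index is the IC50 in normal BALB/3T3 fibroblasts divided by the IC50 in the respective cancer line. SI above 1.0 is taken as a favourable value.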
A short description of assay [5]: Selectivity index, ratio of IC50 for mouse BALB/3T3 cells to IC50 for human LoVo/DX cells. The assay is classed as functional. In a few lines:
as §2

The subject of assay [6] is MV4-11. As to the kind of experiment: Antiproliferative activity against human MV4-11 cells after 72 hrs. It counts as functional, cell-based. Conditions: MV4-11, 72 h. In a few lines:
as §1

For the next assay, the system named is BALB/3T3. The experiment in a line: Antiproliferative activity against mouse BALB/3T3 cells after 72 hrs. The assay is classed as cell-based. Conditions: BALB/3T3, 72 h. In a few lines: as §1
The test system of assay [7] is LoVo. The experiment in a line: Selectivity index, ratio of IC50 for mouse BALB/3T3 cells to IC50 for human LoVo cells. The assay is classed as functional. In a few lines: as §2
Assay [8] is described as follows: Ratio of cisplatin IC50 to compound IC50 for doxorubicin-resistant human LoVo/DX cells. It counts as functional.
A short description of assay [9]: Ratio of doxorubicin IC50 to compound IC50 for doxorubicin-resistant human LoVo/DX cells. It counts as functional.

For the compound `CC[C@@H](C(=O)[C@@H](C)[C@@H](O)[C@H](C)[C@@H]1O[C@@H]([C@@H](CC)C(=O)N[C@@H](Cc2ccc(O)cc2)C(=O)OC)CC[C@@H]1C)[C@H]1O[C@]2(C=C[C@@H](O)[C@]3(CC[C@@](C)([C@H]4CC[C@](O)(CC)[C@H](C)O4)O3)O2)[C@H](C)C[C@@H]1C`, the half-inhibitory concentration (IC50) in [1] turned out to be 7.12 µM; in the assay on LoVo [3] it was 14.7 µM; in the assay with MV4-11 [6], 3.55 µM; in the assay on BALB/3T3 it was 43.4 µM. The “Ratio IC50” value amounted to 0.48 with LoVo [2], 12.22 in the assay with MV4-11 [4], 6.09 in [5] and 2.95 with LoVo [7].
As to `CC[C@@H](C(=O)[C@@H](C)[C@@H](O)[C@H](C)[C@@H]1O[C@@H]([C@@H](CC)C(=O)NCC(=O)OC)CC[C@@H]1C)[C@H]1O[C@]2(C=C[C@@H](O)[C@]3(CC[C@@](C)([C@H]4CC[C@](O)(CC)[C@H](C)O4)O3)O2)[C@H](C)C[C@@H]1C`, the IC50 in [1] is 3.93 µM; in the assay with LoVo [3], 5.29 µM; in the assay with MV4-11 [6], 3.65 µM; with BALB/3T3, 42.5 µM. Also, the “Ratio IC50” value with LoVo [2] is 0.74; in the assay on MV4-11 [4], 11.64; in assay [5], 10.81; in the assay on LoVo [7] it was 8.03.
As for `CC[C@@H](C(=O)[C@@H](C)[C@@H](O)[C@H](C)[C@@H]1O[C@@H]([C@@H](CC)C(=O)N[C@@H](CO)C(=O)OC)CC[C@@H]1C)[C@H]1O[C@]2(C=C[C@@H](O)[C@]3(CC[C@@](C)([C@H]4CC[C@](O)(CC)[C@H](C)O4)O3)O2)[C@H](C)C[C@@H]1C`, the concentration for half-maximal inhibition (IC50) in assay [1] came out at 7.77 µM; with LoVo [3] it was 17.7 µM; in the assay on MV4-11 [6], 5.81 µM; with BALB/3T3, 40.1 µM. For the same compound, the “Ratio IC50” value was 0.44 in the assay with LoVo [2], 6.9 with MV4-11 [4], 5.16 in [5] and 2.27 with LoVo [7].
For `CC[C@@H](C(=O)[C@@H](C)[C@@H](O)[C@H](C)[C@@H]1O[C@@H]([C@@H](CC)C(=O)O)CC[C@@H]1C)[C@H]1O[C@]2(C=C[C@@H](O)[C@]3(CC[C@@](C)([C@H]4CC[C@](O)(CC)[C@H](C)O4)O3)O2)[C@H](C)C[C@@H]1C` [SALINOMYCIN], the IC50 in [1] came to 0.59 µM; in the assay with LoVo [3], 0.53 µM; in the assay on MV4-11 [6], 0.33 µM. Also, the “Ratio IC50” value in the assay with LoVo [2] was found to be 1.11; with MV4-11 [4], 84.12; in assay [5], 47.05; in the assay with LoVo [7], 52.38.
Turning to `CC[C@@H](C(=O)[C@@H](C)[C@@H](O)[C@H](C)[C@@H]1O[C@@H]([C@@H](CC)C(=O)N[C@@H](Cc2cnc[nH]2)C(=O)OC)CC[C@@H]1C)[C@H]1O[C@]2(C=C[C@@H](O)[C@]3(CC[C@@](C)([C@H]4CC[C@](O)(CC)[C@H](C)O4)O3)O2)[C@H](C)C[C@@H]1C`, the “Ratio IC50” value in [8] stood at 3; in the assay on LoVo [2], 0.23; with MV4-11 [4], 46.26; in assay [5], 43.54; in [9] it was 9; in the assay with LoVo [7], 10.08. Besides, the IC50 amounted to 0.85 µM in assay [1], 3.67 µM in the assay with LoVo [3], 0.8 µM with MV4-11 [6] and 37 µM in the assay with BALB/3T3.
Consider `COc1cccc2c1C(=O)c1c(O)c3c(c(O)c1C2=O)C[C@@](O)(C(=O)CO)C[C@@H]3O[C@H]1C[C@H](N)[C@H](O)[C@H](C)O1` [DOXORUBICIN], for which the IC50 was determined as 7.26 µM in [1], 0.09 µM in the assay on LoVo [3], 0.05 µM with MV4-11 [6] and 0.31 µM with BALB/3T3. Besides, the “Ratio IC50” value stood at 80.67 in the assay on LoVo [2], 6.2 in the assay with MV4-11 [4], 0.04 in assay [5] and 3.44 in the assay with LoVo [7].
Turning to `CC[C@@H](C(=O)[C@@H](C)[C@@H](O)[C@H](C)[C@@H]1O[C@@H]([C@@H](CC)C(=O)N[C@@H](Cc2ccccc2)C(=O)OC)CC[C@@H]1C)[C@H]1O[C@]2(C=C[C@@H](O)[C@]3(CC[C@@](C)([C@H]4CC[C@](O)(CC)[C@H](C)O4)O3)O2)[C@H](C)C[C@@H]1C`, the half-maximal inhibitory concentration (IC50) in assay [1] came to 3.49 µM; with LoVo [3], 3.49 µM; in the assay with MV4-11 [6], 2.89 µM; in the assay on BALB/3T3, 17 µM. Also, the “Ratio IC50” value with LoVo [2] worked out at 1; with MV4-11 [4] it was 5.89; in [5], 4.87; in the assay on LoVo [7], 4.87.
